Screening data as filed in PubChem.
Hits are enriched below; roughly 1.8% of the tested compounds scored in any of these assays.
CHRM5 agonist – agonists of human muscarinic M5 receptor (CHRM5) | CHO-K1 hM5 cells, Fluo-8 calcium fluorescence; 0% DMSO wells, 100% maximal acetylcholine response | activation, % at 3 µM | 0.19% of 360,000 active | AID 624037;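 active means activation above the run's mean over test compounds plus 3 SD, cut at about 23% in these data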;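 further: signal is peak over basal fluorescence ratio across the kinetic read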
Target sequence (P08912 whole entry, looked up): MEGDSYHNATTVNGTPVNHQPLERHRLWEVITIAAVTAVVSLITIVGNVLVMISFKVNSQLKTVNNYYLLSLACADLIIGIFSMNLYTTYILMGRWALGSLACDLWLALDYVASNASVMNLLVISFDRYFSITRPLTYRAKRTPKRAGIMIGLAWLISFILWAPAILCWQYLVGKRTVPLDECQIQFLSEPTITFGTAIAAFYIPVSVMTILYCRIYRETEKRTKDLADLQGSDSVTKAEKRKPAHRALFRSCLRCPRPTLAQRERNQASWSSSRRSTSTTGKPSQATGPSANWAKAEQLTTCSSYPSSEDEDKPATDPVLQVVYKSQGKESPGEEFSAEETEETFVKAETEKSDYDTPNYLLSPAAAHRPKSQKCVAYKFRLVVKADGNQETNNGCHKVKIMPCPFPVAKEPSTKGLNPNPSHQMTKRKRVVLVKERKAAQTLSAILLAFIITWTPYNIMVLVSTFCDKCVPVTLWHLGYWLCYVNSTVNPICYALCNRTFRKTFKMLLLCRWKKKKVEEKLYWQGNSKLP
M4 PAM – positive allosteric modulators of human muscarinic M4 receptor. CHO-K1 hM4/Gqi5, Fluo-8 calcium fluorescence, ACh EC20; 0% = ACh EC20, 100% = maximal ACh. activation, % at 3 µM. 0.4% of 360,000 active. P08173. AID 624126;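 active means activation above its plate's cutoff, the mean activation of sample wells plus 3 SD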
CHRM4 antagonist – antagonists of human muscarinic M4 receptor (CHRM4); P08173; CHO-hM4 cells, ACh EC80, Fluo-8 calcium fluorescence; inhibition, % at 3 µM; 0.73% of 360,000 active; AID 624125;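 active means inhibition above its plate's cutoff, the mean inhibition of sample wells plus 3 SD, cut at about 27% in these data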;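 further: 0% = acetylcholine EC80 with DMSO and 100% = DMSO without agonist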
CHRM5 PAM – potentiates acetylcholine response at human M5 receptor | P08912 | CHO-K1 hM5, Fluo-8 calcium, ACh EC20 PAM; 0% = ACh EC20, 100% = ACh EC100 | activation, % at 3 µM | 0.3% of 360,000 active | AID 624038;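 active means activation above the run cutoff, the mean activation of all test compounds plus 3 SD, cut at about 18% in these data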
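Probe or stimulus: acetylcholine, EC20 level; Assay system: human M5 receptor in CHO-K1 cells; Schedule: compound preincubation 140 s before EC20 acetylcholine addition; Technique: intracellular calcium via Fluo-8 fluorescence; Dosing: single-point, 3 µM nominal; Read-out basis: percent activation from peak-over-basal fluorescence ratio, scaled EC20-to-EC100 acetylcholine; Repeats: one well per compound, no replicates.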
M5 antag – blocks acetylcholine activation of human M5 receptor | P08912 | CHO-hM5 cells, Fluo-8 calcium fluorescence, ACh EC80 | inhibition, % at 3 µM | 0.59% of 360,000 active | AID 624040;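 active means inhibition above a per-plate cutoff, the mean of that plate's test compounds plus 3 SD, cut at about 27% in these data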;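 further: 0% = acetylcholine EC80 with DMSO and 100% = DMSO without agonist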
CHRM4 agonist – agonists of human muscarinic M4 receptor (CHRM4); activation, % at 3 µM; CHO-K1 hM4/Gqi5, Fluo-8 calcium fluorescence; vehicle 0%, full acetylcholine response 100%; 0.14% of 360,000 active; P08173;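 active means activation above the run mean over all test wells plus 3 SD, cut at about 32% in these data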;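 further: peak over basal fluorescence ratio per well then scaled between controls; 0% = DMSO wells and 100% = acetylcholine at EC100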
* = called active by the depositor.

SMILES | CHRM5 agonist | M4 PAM | CHRM4 antagonist | CHRM5 PAM | M5 antag | CHRM4 agonist
CCOC(=O)Cc1nn(Cc2ccccc2)c(=O)c2ccccc12 | -2 | -2 | 0 | -1 | -8 | 1
CC(=O)Nc1cc(-c2cccnc2)cn2c(-c3ccc(F)cc3)cnc12 | 0 | 7 | -7 | 0 | -2 | 5
COC(=O)c1cccc(NC(=O)CSc2nc(O)c(-c3ccccc3)c(=O)[nH]2)c1 | 0 | 24* | -5 | 11 | 0 | 1
CC(C)(C)c1ccc(-n2ncc3c2CCCC3NC(=O)CN2CCCCC2=O)cc1 (centres undefined) | 1 | -2 | 1 | 8 | -15 | 3
O=C(COc1ccc(F)cc1F)NNC(=O)Nc1cccc([N+](=O)[O-])c1 | -4 | 0 | 1 | 4 | -3 | 2
C=CCNC(=O)c1ccc(CN2CCC(Cc3ccccc3)CC2)cc1 | -23 | -16 | 28* | -19 | -6 | 2
COc1ccc(S(=O)(=O)NC(=O)C2(C)CCN2C(=O)C2CCCCC2)cc1OC (centres undefined) | 2 | 7 | -4 | -6 | 8 | 1
CCN(CC)c1ccc(-c2sc(Nc3ccccc3)n[n+]2-c2ccc(F)cc2)cc1 | 20 | -6 | -4 | -11 | 26 | 22
CCOC(=O)/C(=C/C=C1\Sc2ccccc2N1CC)C(C)=O | 47* | -9 | 14 | -16 | 23 | 18
Cn1cnnc1SCCC(=O)Nc1ccccc1 | 7 | 38* | 7 | 3 | -2 | 1
CN1CCC(OC(=O)c2ccccc2Cl)CC1 | -11 | -11 | 2 | -21 | 34* | 1
CNC(=S)N1CCC(NC(=O)C(Cc2ccc(OC)cc2)NC(C)=O)CC1 (centres undefined) | 2 | -1 | -3 | 8 | -1 | 1
O=C(NCc1cccnc1)/C(=C/c1ccc(-c2ccc(Cl)cc2)o1)S(=O)(=O)c1ccccc1 | 3 | -20 | 28* | -3 | -1 | 9
O=C(Nc1ccccc1C(F)(F)F)N1CCN(C(c2ccccc2)c2ccccc2)CC1 | -8 | -27 | 35* | -18 | 30* | 0
CCC(=O)c1ccc(OCC(=O)Nc2cccc(S(=O)(=O)N(C)c3ccccc3)c2)cc1 | 1 | -11 | 29* | -41 | 34* | 27
Cc1cccc(-n2c(C)cc(/C=C3\C(=N)N4N=C(CC(C)C)SC4=NC3=O)c2C)c1 | -8 | -8 | 3 | -6 | 5 | 0
CC1CCN(Cc2ccc(NC(=O)CC3Oc4ccccc4NC3=O)cc2)CC1 (centres undefined) | -6 | -14 | 97* | -25 | 37* | 2
COc1ccc(-c2noc(CCCCC(=O)N3CCN(c4cc(C)ccc4C)CC3)n2)cc1 | 7 | -11 | 30* | -13 | 32* | 8
Cc1ccnc(NS(=O)(=O)c2ccc(NS(=O)(=O)c3ccccc3)cc2)n1 | 1 | 7 | 6 | 23* | -6 | 1
O=c1c2ccccc2nc(/C=C/c2ccccc2)n1CCCO | -2 | -8 | -4 | -13 | 18 | 9
CCc1nonc1NC(=O)c1oc2cc(C)c(Cl)cc2c1C | -3 | 8 | -7 | 25* | -17 | 0
C[C@@H](C(=O)OCC(=O)c1ccc(F)c(F)c1)N1C(=O)C2CCCCC2C1=O (some centres undefined) | 7 | -2 | 1 | -2 | 6 | 4
O=C(NC1CC1)C1CC(=O)N(c2ccccc2)C1 (centres undefined) | -4 | 7 | -2 | -9 | 30* | 2
COc1ccc([C@H]2C[C@H](O)[C@@H](n3cc(-c4ccc(F)cc4)nn3)CN2Cc2cccs2)cc1 | 2 | -1 | -6 | 0 | -6 | 0
COc1ccc(/C=C/C(=O)NCC(=O)N/N=C/c2cccs2)cc1 | -3 | 4 | -2 | -2 | -4 | 2
SMILES | CHRM5 agonist | M4 PAM | CHRM4 antagonist | CHRM5 PAM | M5 antag | CHRM4 agonist
N#CC1(CCCN2CCCCC2)c2ccccc2CCc2ccccc21 | -17 | -68 | 26* | -36 | 27 | 9
Cc1ccc(C)c(OCc2cc(C(=O)N(C)Cc3ccccn3)no2)c1 | -1 | -1 | 0 | -3 | 5 | 3
CN(C)S(=O)(=O)c1cccc(-c2nnc(SCC(=O)NCCCCCC(=O)O)n2-c2ccc(F)cc2)c1 | -6 | 25* | -6 | -5 | -1 | 4
O=C(NNc1c2ccccc2nc2ccccc12)c1ccccc1O | -2 | -11 | 0 | -16 | 34* | 17
COc1ccc(C(=O)NC(=S)NNC(=O)c2ccccc2O)cc1 | -4 | 4 | -11 | 5 | 1 | 2
CCC(=O)N1CCc2cc(Br)cc(S(=O)(=O)CCC(=O)NCC3CCCO3)c21 (centres undefined) | 10 | -2 | 3 | 19* | -12 | 1
CC(C)c1ccc(N2C(=O)CSC23C(=O)N2CCCc4cccc3c42)cc1 (centres undefined) | -11 | -34 | 90* | -23 | 48* | -2
O=C(O)c1ccc(NC(=S)NC(=O)c2cncc(Br)c2)cc1 | -3 | 0 | 4 | -6 | 9 | 0
O=C(CCn1c(=S)oc2ccccc21)Nc1ccccc1Br | -3 | 0 | 11 | -4 | 8 | 1
O=C1c2cccc3c(O)ccc(c23)C(=O)N1Cc1ccccc1 | 173* | -28 | 47* | -34 | 56* | 178*
Cc1ccc(C)c(N2C(=O)CN=C2Nc2ccccc2Cl)c1 | 0 | 22* | 0 | 14 | -12 | 1
CC(=O)c1ccc(Nc2nc3ccccc3nc2NS(=O)(=O)c2cccs2)cc1 | -2 | -3 | -4 | -6 | 5 | 2
C[C@@]12C(=O)Nc3ccc(Br)cc3C(=O)N1[C@H]1c3ccccc3OC[C@@H]1[C@@H]2c1ccccc1 | 3 | -9 | 35* | -21 | 15 | 2
O=C(O)CCN1C(=O)C2CCCCC2C1=O (centres undefined) | 0 | 19* | -16 | -2 | 3 | 1
CCCCCCCC(O)CC(CC1CCCCC1)C(=O)NN (centres undefined) | -4 | 34* | 15 | 13 | -4 | 1
Cc1onc(-c2c(F)cccc2Cl)c1C(=O)Nc1nnc(C(F)(F)F)s1 | 6 | -3 | 1 | -12 | 29* | 15
Cc1ccc2oc(C(=O)Nc3ccc(S(=O)(=O)Nc4onc(C)c4C)cc3)c(C)c2c1 | 0 | 1 | 2 | 48* | 13 | 0
CCC(C)Nc1nc(-c2ccccn2)nc2ccccc12 (centres undefined) | -4 | 22* | -18 | 6 | -16 | 9
Cc1cc(SCC(=O)N2CCCC2=O)nc2c(C)cccc12 | -7 | 4 | -21 | 4 | -2 | 3
